In ChEMBL document CHEMBL1145384, “Novel C-6 fluorinated acyclic side chain pyrimidine derivatives: synthesis, (1)H and (13)C NMR conformational studies, and antiviral and cytostatic evaluations” (J Med Chem, 2007):

Columns and labels:
HEp-2 = test: Growth inhibition of Hep2 cells after 72 hrs by MTT assay; format: functional, cell-based; settings: Homo sapiens, HEp-2, 72 h
How it was run: (§1)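 Tumor lines grown as monolayers in DMEM with 10% FBS, 2 mM L-glutamine and penicillin. Freshly diluted compounds added, solvent tested at matching concentrations; after 72 h growth measured by MTT. IC50 obtained by linear regression of concentrations bracketing 50% growth; mean of three separate experiments.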

CCRF-CEM = test: Growth inhibition of human CEM cells after 72 hrs by MTT assay; format: functional, cell-based
Human betaherpesvirus 5 [1] = test: Antiviral activity against human cytomegalovirus AD169 in HEL cells assessed as reduction of plaque formation after 7 days; format: functional, organism-based; settings: Human betaherpesvirus 5, AD169, HEL, 168 h
How it was run: (§2)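 Confluent HEL fibroblasts infected with HCMV (Davis or AD-169) at 100 PFU per well; after 2 h adsorption, residual virus removed and medium with serial compound concentrations added (duplicate wells). Incubated 7 days; EC50 taken as concentration reducing plaque formation by 50%.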

Sindbis virus = test: Antiviral activity against sindbis virus in Vero cells assessed as reduction of virus plaque formation after 7 days; format: functional, organism-based; settings: 168 h
[2] = Growth inhibition of human Molt4/C8 cells after 72 hrs by MTT assay; format: functional, cell-based; settings: MOLT-4, 72 h
Human respirovirus 3 = test: Antiviral activity against parainfluenza 3 virus in Vero cells assessed as reduction of virus plaque formation after 7 days; format: functional, organism-based; settings: Human respirovirus 3, Vero, 168 h
Punta Toro virus = test: Antiviral activity against Punta Toro virus in Vero cells assessed as reduction of virus plaque formation after 7 days; format: functional, organism-based; settings: 168 h
HeLa = test: Growth inhibition of HeLa cells after 72 hrs by MTT assay; format: functional, cell-based; settings: Homo sapiens; how it was run: as §1
MCF7 = test: Growth inhibition of MCF7 cells after 72 hrs by MTT assay; format: functional, cell-based; settings: Homo sapiens, MCF7, 72 h; how it was run: as §1
SW-620 = test: Growth inhibition of SW620 cells after 72 hrs by MTT assay; format: functional, cell-based; settings: Homo sapiens, SW-620, 72 h; how it was run: as §1
L1210 = test: Growth inhibition of mouse L1210 cells after 72 hrs by MTT assay; format: functional, cell-based; settings: L1210, 72 h
Coxsackievirus B4 = test: Antiviral activity against coxsackie B4 virus in HeLa cells assessed as reduction of virus plaque formation after 7 days; format: functional, organism-based; settings: Enterovirus B, 168 h
[3] = system: Mammalian orthoreovirus 1; test: Antiviral activity against reovirus1 virus in Vero cells assessed as reduction of virus plaque formation after 7 days; format: functional, organism-based; settings: Mammalian orthoreovirus 1, Vero, 168 h
Human alphaherpesvirus 3 [4] = test: Antiviral activity against thymidine kinase expressing Varicella-Zoster virus OKA assessed as reduction of plaque formation; format: functional, organism-based; settings: Human alphaherpesvirus 3, OKA
[5] = Cytotoxicity against HEL cells assessed as cell morphology after 7 days; format: cell-based; settings: human
How it was run: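 Uninfected confluent HEL cultures exposed to compounds; MCC recorded as lowest concentration producing a microscopically detectable alteration of normal cell morphology at day 7.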

[6] = Cytotoxicity against HEL cells assessed as cell growth after 7 days; format: cell-based; settings: human
Human alphaherpesvirus 3 [7] = test: Antiviral activity against thymidine kinase deficient Varicella-Zoster virus 07/1 assessed as reduction of plaque formation; format: functional, organism-based; settings: Human alphaherpesvirus 3, 07/1
How it was run: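 Plaque reduction assay in HEL cells against TK+ (OKA) and TK- (07/1) VZV strains; virus input 100 PFU; EC50 as concentration giving 50% plaque reduction.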

MIA PaCa-2 = test: Growth inhibition of MiaPaCa2 cells after 72 hrs by MTT assay; format: functional, cell-based; settings: Homo sapiens, MIA PaCa-2, 72 h; how it was run: as §1
Human betaherpesvirus 5 [8] = test: Antiviral activity against human cytomegalovirus Davis in HEL cells assessed as reduction of plaque formation after 7days; format: functional, organism-based; settings: Human betaherpesvirus 5, Davis, 168 h; how it was run: as §2

Row | Compound | IC50 (HEp-2) | IC50 (CCRF-CEM) | EC50 (Human betaherpesvirus 5 [1]) | EC50 (Sindbis virus) | IC50 [2] | EC50 (Human respirovirus 3) | EC50 (Punta Toro virus) | IC50 (HeLa) | IC50 (MCF7) | IC50 (SW-620) | IC50 (L1210) | EC50 (Coxsackievirus B4) | EC50 [3] | EC50 (Human alphaherpesvirus 3 [4]) | MCC at 168 h [5] | CC50 at 168 h [6] | EC50 (Human alphaherpesvirus 3 [7]) | IC50 (MIA PaCa-2) | EC50 (Human betaherpesvirus 5 [8])
1 | CC(=O)OC(C)(Cc1cc(O)nc(O)n1)Cc1ccccc1F (stereo unspecified) | > 200 µM | > 200 µM | > 100 µM | > 124 µM | > 200 µM | > 124 µM | > 124 µM | > 200 µM | > 200 µM | > 200 µM | > 200 µM | > 200 µM | > 124 µM | > 100 µM | > 100 µM | > 100 µM | > 100 µM | > 200 µM | > 100 µM
2 | CC(O)(CF)Cc1cc(O)nc(O)n1 (stereo unspecified) | > 200 µM | > 200 µM | > 100 µM | > 196 µM | > 200 µM | > 196 µM | > 196 µM | > 200 µM | > 200 µM | > 200 µM | > 200 µM | > 200 µM | > 196 µM | > 100 µM | > 100 µM | > 100 µM | > 100 µM | > 200 µM | > 100 µM
3 | NC(=O)c1ncn([C@@H]2O[C@H](CO)[C@@H](O)[C@H]2O)n1 [RIBAVIRIN] |  |  |  | 50 µM |  | 150 µM | 150 µM |  |  |  |  | 150 µM | 250 µM |  |  |  |  |  | 
4 | COc1cc(CC(C)(O)c2ccc(F)cc2)nc(OC)n1 (stereo unspecified) | > 100 µM | > 200 µM | > 100 µM | > 200 µM | > 200 µM | 120 µM | 120 µM | > 100 µM | > 100 µM | > 100 µM | > 200 µM | 40 µM | 200 µM | > 100 µM | > 100 µM | > 100 µM | > 100 µM | > 100 µM | 59 µM
5 | Nc1nc2c(ncn2COC(CO)CO)c(=O)[nH]1 [GANCICLOVIR] |  |  | 4.8 µM |  |  |  |  |  |  |  |  |  |  |  | > 1580 µM | 172 µM |  |  | 1.3 µM
6 | COc1cc(CC(C)(O)CF)nc(OC)n1 (stereo unspecified) | > 200 µM | > 200 µM | > 100 µM | > 200 µM | > 200 µM | > 200 µM | > 200 µM | > 200 µM | > 200 µM | > 200 µM | > 200 µM | > 200 µM | > 200 µM | > 100 µM | > 100 µM | > 100 µM | > 100 µM | > 200 µM | > 100 µM
7 | COc1cc(CC(C)(O)C(F)(F)F)nc(OC)n1 (stereo unspecified) | > 200 µM | > 200 µM | > 100 µM | > 200 µM | > 200 µM | > 200 µM | > 200 µM | > 200 µM | > 200 µM | > 200 µM | > 200 µM | > 200 µM | > 200 µM | > 100 µM | > 100 µM | > 100 µM | > 100 µM | > 200 µM | > 100 µM
8 | Nc1ccn(C[C@@H](CO)OCP(=O)(O)O)c(=O)n1 [CIDOFOVIR] |  |  | 0.41 µM |  |  |  |  |  |  |  |  |  |  |  | ≥ 1270 µM | 51 µM |  |  | 0.41 µM
9 | O=c1[nH]c(=O)n([C@H]2C[C@H](O)[C@@H](CO)O2)cc1/C=C/Br [BRIVUDINE] |  |  |  | > 250 µM |  | > 250 µM | > 250 µM |  |  |  |  | > 250 µM | > 250 µM | 0.014 µM | ≥ 1200 µM | 408 µM | 168 µM |  | 
10 | COc1nc(OC)c(Br)c(C(Br)Br)n1 | 2 µM | 7.1 µM | > 20 µM | 40 µM | 8.5 µM | 40 µM | > 40 µM | 1 µM | 6 µM | 0.4 µM | 8.8 µM | > 40 µM | > 40 µM | 8.8 µM | 100 µM | 1.7 µM | 10.5 µM | 2 µM | > 20 µM
11 | COc1cc(CC(C)(CF)OC(C)=O)nc(OC)n1 (stereo unspecified) | 17.7 µM | 20.6 µM | > 14.7 µM | > 29 µM | 47.8 µM | > 29 µM | > 29 µM | 11.7 µM | 18 µM | 30 µM | 21.7 µM | > 147 µM | > 29 µM | 8.1 µM | 73.5 µM | 50 µM | 7.4 µM | 39 µM | > 14.7 µM
12 | COc1cc(/C=C(/O)C(F)(F)F)nc(OC)n1 | > 200 µM | > 200 µM | > 80 µM | > 100 µM | 80 µM | > 100 µM | > 100 µM | > 200 µM | > 200 µM | > 200 µM | > 200 µM | > 200 µM | > 100 µM | > 100 µM | > 100 µM | > 100 µM | > 100 µM | > 200 µM | > 100 µM
13 | COc1cc(CC(O)(c2ccc(F)cc2)c2ccc(F)cc2)nc(OC)n1 | > 100 µM | > 500 µM | > 100 µM | > 40 µM | > 500 µM | > 40 µM | > 40 µM | > 100 µM | > 100 µM | > 100 µM | ≥ 500 µM | > 40 µM | > 40 µM | > 100 µM | > 100 µM | > 100 µM | > 100 µM | > 100 µM | > 100 µM
14 | COc1nc(CC(C)(O)C(F)(F)F)c(-c2ccccc2)c(OC)n1 (stereo unspecified) | 19 µM | 70 µM | > 0.8 µM | > 40 µM | 118 µM | > 40 µM | > 40 µM | 17 µM | > 17 µM | 20 µM | 82 µM | > 40 µM | > 40 µM | > 20 µM | 4 µM | 35 µM | > 20 µM | 20 µM | > 0.8 µM
15 | COc1cc(/C=C(\O)C(F)(F)C(F)(F)F)nc(OC)n1 | 55.4 µM | 9.7 µM | > 100 µM | > 100 µM | 43 µM | > 100 µM | > 100 µM | 26.3 µM | 76 µM | 45 µM | 80 µM | > 100 µM | > 100 µM | > 100 µM | > 100 µM | ≥ 60 µM | > 100 µM | ≥ 100 µM | > 100 µM
16 | COc1cc(/C=C(\C)c2ccc(F)cc2)nc(OC)n1 | 20 µM | 74 µM | > 20 µM | > 40 µM | > 200 µM | > 40 µM | 40 µM | 17 µM | 16 µM | 56 µM | > 200 µM | > 40 µM | > 40 µM | > 20 µM | 100 µM | 88 µM | > 20 µM | > 100 µM | > 20 µM
17 | COc1nc(C)c(-c2ccccc2)c(OC)n1 | > 100 µM | 43 µM | > 20 µM | > 40 µM | 70 µM | > 40 µM | 40 µM | 90 µM | > 100 µM | > 100 µM | 77 µM | > 40 µM | > 40 µM | > 20 µM | 100 µM | 34 µM | > 20 µM | > 100 µM | > 20 µM
18 | Nc1nc2c(ncn2COCCO)c(=O)[nH]1 [ACYCLOVIR] |  |  |  |  |  |  |  |  |  |  |  |  |  |  | > 1780 µM | 649 µM |  |  | 
19 | Nc1ncnc2c1ncn2C[C@H](O)CO [(S)-DHPA] |  |  |  | > 250 µM |  | > 250 µM | > 250 µM |  |  |  |  | > 250 µM | > 250 µM |  |  |  |  |  | 
